Here are results for nine compounds from ChEMBL document CHEMBL1155929, “3-(4-(6-Fluoroalkoxy-3,4-dihydroisoquinoline-2(1H)-yl)cyclohexyl)-1H-indole-5-carbonitriles for SERT imaging: chemical synthesis, evaluation in vitro and radiofluorination” (Bioorg Med Chem Lett, 2008).

Broadly, the Ki is a dissociation constant, usually derived from enzyme kinetics or from competition with a known ligand. Read a low Ki as tighter binding. What is called logD is the decadic logarithm of the distribution of all forms, ionised or not, between an organic phase and buffer at a given pH. High values mean a more lipophilic compound, low ones a more hydrophilic compound. Usually chromatographic logD stands for lipophilicity estimated from chromatographic retention. Read a low chromatographic logD as lower lipophilicity.

For data set [1], the target named is T1, 5-hydroxytryptamine receptor 1A (Rattus norvegicus, UniProt P19327).
T1 sequence (P19327 whole entry): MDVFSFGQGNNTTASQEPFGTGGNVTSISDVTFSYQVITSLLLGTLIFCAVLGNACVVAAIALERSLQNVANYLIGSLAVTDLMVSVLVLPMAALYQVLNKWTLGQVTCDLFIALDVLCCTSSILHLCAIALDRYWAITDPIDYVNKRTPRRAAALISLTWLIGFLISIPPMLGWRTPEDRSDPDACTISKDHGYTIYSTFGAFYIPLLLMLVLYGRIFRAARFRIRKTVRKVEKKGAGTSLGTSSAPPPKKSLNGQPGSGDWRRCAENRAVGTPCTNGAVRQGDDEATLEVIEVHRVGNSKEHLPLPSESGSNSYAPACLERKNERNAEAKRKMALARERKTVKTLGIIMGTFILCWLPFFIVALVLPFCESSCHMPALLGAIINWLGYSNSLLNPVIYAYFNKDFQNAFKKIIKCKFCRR
In words: Displacement of [3H]8-OH-DPAT from 5HT1A receptor in rat cortical membrane. It counts as cell membranes. In a few lines: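 Rat cortical membrane homogenate diluted in 50 mM Tris-HCl pH 7.4, 4 mM CaCl2, 0.1% ascorbic acid. Incubated with 0.3 nM [3H]-8-OH-DPAT and 6-12 test concentrations at 21 °C for 60 min. Nonspecific binding defined with 10 µM serotonin hydrochloride. IC50 from triplicates per experiment, at least three independent experiments; Ki calculated.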
For orientation: Loss of bound radioactivity is the signal in a displacement assay; it reports binding, not function.

The target of data set [2] is T2, Sodium-dependent serotonin transporter (Homo sapiens, UniProt P31645). In words: biochemical. It counts as cell-based, HEK293.
Target sequence in this assay (P31645 whole entry): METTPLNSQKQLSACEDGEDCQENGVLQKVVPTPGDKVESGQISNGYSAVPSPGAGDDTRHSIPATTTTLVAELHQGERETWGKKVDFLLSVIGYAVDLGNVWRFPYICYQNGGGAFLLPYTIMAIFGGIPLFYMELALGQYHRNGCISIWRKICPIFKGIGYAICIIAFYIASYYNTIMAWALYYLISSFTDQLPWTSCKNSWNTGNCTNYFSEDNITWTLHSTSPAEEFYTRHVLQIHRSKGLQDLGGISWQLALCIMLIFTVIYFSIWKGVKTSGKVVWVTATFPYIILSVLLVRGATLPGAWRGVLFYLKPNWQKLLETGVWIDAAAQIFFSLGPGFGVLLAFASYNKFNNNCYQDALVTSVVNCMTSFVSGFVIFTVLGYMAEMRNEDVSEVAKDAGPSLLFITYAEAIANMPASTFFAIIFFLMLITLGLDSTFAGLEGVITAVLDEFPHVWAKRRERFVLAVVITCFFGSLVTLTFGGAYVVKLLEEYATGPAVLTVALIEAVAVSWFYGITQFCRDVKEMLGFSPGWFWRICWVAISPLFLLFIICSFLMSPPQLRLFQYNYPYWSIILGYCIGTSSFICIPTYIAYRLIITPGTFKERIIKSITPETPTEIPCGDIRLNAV
In data set [3] the target is Sodium-dependent noradrenaline transporter (Homo sapiens, UniProt P23975). In words: Displacement of [3H]nisoxetine from human NET expressed in HEK293 cells. It counts as cell-based. In a few lines:
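Homogenate of HEK293 cells stably expressing hNET, in 50 mM Tris-HCl pH 7.4, 120 mM NaCl, 5 mM KCl. Incubated with 0.5 nM [3H]nisoxetine (KD 6.77 nM) and 6-12 test concentrations at 21 °C for 60 min. Nonspecific binding with 100 µM protriptyline. IC50 from triplicates per experiment; Ki calculated.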

Data set [4] has as its target T2, Sodium-dependent serotonin transporter. In words: biochemical. It counts as cell-based, HEK293. This is another data set of the same source.
Target sequence in this assay (P31645 whole entry): as above
Data set [5] addresses Sodium-dependent dopamine transporter (Homo sapiens, UniProt Q01959). Kind of data set: Displacement of [3H]WIN-35428 from human DAT expressed in HEK293 cells. It counts as cell-based. The procedure, abridged: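 Homogenate of HEK293 cells stably expressing hDAT, in 50 mM Tris-HCl pH 7.4, 100 mM NaCl. Incubated with 0.5 nM [3H]WIN35,428 (KD 24.1 nM) and 6-12 test concentrations on ice for 120 min. Nonspecific binding with 10 µM GBR12909. IC50 from triplicates per experiment; Ki calculated.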

In data set [6] the target is T2, Sodium-dependent serotonin transporter. In words: Ratio of Ki for displacement of [3H]paroxetine to displacement of [3H]citalopram from human SERT expressed in […] cells. It counts as cell-based.
Target sequence in this assay (P31645 whole entry, looked up): as the sequence (P31645 whole entry) above
Data set [7] can be described thus: Stability in aqueous sodium hydroxide at 80 degC after 30 mins. It counts as physicochemical. To be noted: buffer, 0.5 h. In a few lines: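 18F tracer held in 0.1 or 1.3 M aqueous NaOH at 80 °C. Analysed by radio-HPLC and TLC.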
Data set [8] in a line: Partition coefficient, log D in phosphate buffer at pH 7.2 to 7.4 by extractive method. It counts as physicochemical. To be noted: octanol/water. The procedure, abridged:
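Batch n-octanol–buffer extraction of the 18F-labelled tracer. Buffers were 50 mM Sørensen phosphate pH 7.2, Dulbecco's PBS pH 7.2, and 30 mM Tris-HCl pH 7.4. n = 3 per buffer system.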

Data set [9] in a line: Partition coefficient, log D at pH 7.2 to 7.4 by HPLC Supelcosil. Conditions: octanol/water. It counts as physicochemical. The procedure, abridged:
(§1)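 HPLC log D on Multisorb RP18-7 or Supelcosil ABZ+ Plus columns. Gradient from 5% MeCN + 20 mM ammonium acetate to 80% MeCN + 20 mM ammonium acetate over 55 min at 1 ml/min. n ≥ 3 per standard or sample.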

The next data set concerns Cortex. In words: Stability in rat cortex at pH 7.2 to 7.4 after 120 mins. It counts as ADME, tissue-based. To be noted: buffer, pH 7.2, 2 h. In a few lines: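 18F tracer incubated at 37 °C in rat cortex homogenate in Tris-HCl, pH 7.2–7.4, for up to 120 min. Sampled every 30 min and analysed by radio-HPLC and TLC.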
A short description of data set [10]: Partition coefficient, log D at pH 7.2 to 7.4 by HPLC Multisorb. To be noted: octanol/water. It counts as physicochemical. In a few lines: as §1
Data set [11] can be described thus: Protein binding in rat plasma by acetonitrile precipitation. It counts as ADME, cell-free. To be noted: read-out: PB (converted). The procedure, abridged: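 18F tracer incubated in freshly isolated rat plasma (protein 95 mg/ml) for 30 min at 37 °C. Protein precipitated with MeCN and extracted twice. Centrifuged at 2000g for 30 min at room temperature; n = 3.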

Sodium-dependent dopamine transporter, sequence (Q01959 whole entry): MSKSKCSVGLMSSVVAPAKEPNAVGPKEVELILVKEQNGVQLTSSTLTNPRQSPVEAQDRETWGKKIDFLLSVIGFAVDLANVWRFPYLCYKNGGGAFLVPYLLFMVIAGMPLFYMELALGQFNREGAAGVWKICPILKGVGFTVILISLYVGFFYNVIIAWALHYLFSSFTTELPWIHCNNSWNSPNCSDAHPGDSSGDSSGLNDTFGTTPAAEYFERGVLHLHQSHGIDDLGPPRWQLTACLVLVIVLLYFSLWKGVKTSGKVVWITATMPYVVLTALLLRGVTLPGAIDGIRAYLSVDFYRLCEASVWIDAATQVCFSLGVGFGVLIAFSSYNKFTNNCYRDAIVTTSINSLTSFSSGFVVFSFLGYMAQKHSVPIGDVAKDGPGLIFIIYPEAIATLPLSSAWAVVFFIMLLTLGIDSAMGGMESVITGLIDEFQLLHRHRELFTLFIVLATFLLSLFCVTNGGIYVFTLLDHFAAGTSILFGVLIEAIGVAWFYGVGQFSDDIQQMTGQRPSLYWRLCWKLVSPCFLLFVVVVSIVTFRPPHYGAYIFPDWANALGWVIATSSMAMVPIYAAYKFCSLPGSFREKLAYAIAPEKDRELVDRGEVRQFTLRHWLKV
Sodium-dependent noradrenaline transporter, sequence (P23975 whole entry): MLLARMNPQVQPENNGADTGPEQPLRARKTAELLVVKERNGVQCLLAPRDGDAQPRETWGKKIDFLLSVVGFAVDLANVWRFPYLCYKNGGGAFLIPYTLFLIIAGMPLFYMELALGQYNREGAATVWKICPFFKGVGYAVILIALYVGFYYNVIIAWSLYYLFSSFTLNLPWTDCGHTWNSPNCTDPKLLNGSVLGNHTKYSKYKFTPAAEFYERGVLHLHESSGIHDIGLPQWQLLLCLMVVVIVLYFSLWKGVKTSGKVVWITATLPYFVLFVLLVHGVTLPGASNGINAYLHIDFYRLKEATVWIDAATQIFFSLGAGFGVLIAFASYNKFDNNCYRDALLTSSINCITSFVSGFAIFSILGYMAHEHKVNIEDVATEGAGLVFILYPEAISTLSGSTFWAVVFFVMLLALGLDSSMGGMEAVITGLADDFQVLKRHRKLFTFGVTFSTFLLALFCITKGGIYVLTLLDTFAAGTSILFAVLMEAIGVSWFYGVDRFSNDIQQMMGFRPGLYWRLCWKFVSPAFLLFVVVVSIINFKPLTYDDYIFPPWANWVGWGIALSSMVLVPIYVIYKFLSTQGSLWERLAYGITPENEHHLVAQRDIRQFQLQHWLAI

`N#Cc1ccc2[nH]cc([C@H]3CC[C@@H](N4CCc5ccccc5C4)CC3)c2c1`: the Ki in data set [1] was over 1000 nM; in data set [2], 4.51 nM; in data set [3], 1430 nM; in data set [4] it was 189 nM; in data set [5], 424 nM. Besides, the fold change (FC) in data set [6] came to 41.9.

In the case of `COc1ccc2c(c1)CCN([C@H]1CC[C@H](c3c[nH]c4ccc(C#N)cc43)CC1)C2`, the Ki in [1] is 267 nM; in [2] it was 73.7 nM; in data set [3], 96.7 nM; in [4], 518 nM; in data set [5], 462 nM. The fold change (FC) in [6] is 7.

For the compound `Cc1ccc(Sc2ccccc2CN(C)C)c(N)c1`, the values for the Ki in data set [2] and in [4] were 0.73 nM and 2.03 nM, respectively.

Regarding `COc1ccc2c(c1)CCN([C@H]1CC[C@@H](c3c[nH]c4ccc(C#N)cc43)CC1)C2`, the Ki in data set [1] amounted to 13100 nM; in [2], 4.1 nM; in data set [3], 1020 nM; in data set [4] it was 165 nM; in data set [5], 370 nM. In [6], the fold change (FC) came out at 40.2.

Regarding `N#Cc1ccc2[nH]cc([C@H]3CC[C@H](N4CCc5cc(OCCC[18F])ccc5C4)CC3)c2c1`, the Stability entry (in [7]; with Cortex) was “Stable” in each case. Also, the results for the pH-dependent lipophilicity (logD) in data set [8] and in data set [10] were 2.36 and 3.27, respectively. For the same compound, the chromatographic logD in data set [9] was 2.49.

Consider `N#Cc1ccc2[nH]cc([C@H]3CC[C@H](N4CCc5ccccc5C4)CC3)c2c1`, for which the Ki came out at 2530 nM in data set [1]; 90.7 nM in [2]; 184 nM in [3]; 286 nM in data set [4]; 309 nM in [5]. In addition, in data set [6], the fold change (FC) stood at 3.2.

With `N#Cc1ccc2[nH]cc([C@H]3CC[C@H](N4CCc5cc(OCCCF)ccc5C4)CC3)c2c1`, the Ki was 2860 nM in [1]; 327 nM in [2]; 102 nM in [3]; 2310 nM in data set [4]; 343 nM in data set [5]. For the same compound, the fold change (FC) in data set [6] was determined as 7.1.

Turning to `N#Cc1ccc2[nH]cc([C@H]3CC[C@@H](N4CCc5cc(OCCC[18F])ccc5C4)CC3)c2c1`, in [11], the fraction unbound is 0.973. Further, the Stability entry (in data set [7]; in the data set with Cortex) was “Stable” in each case. The logD turned out to be 2.47 in data set [8] and 3.27 in data set [10]. This compound also had a chromatographic logD in data set [9] of 2.54.

On to `N#Cc1ccc2[nH]cc([C@H]3CC[C@@H](N4CCc5cc(OCCCF)ccc5C4)CC3)c2c1`, for which the inhibition constant (Ki) in [1] was found to be 5670 nM; in data set [2] it was 6.16 nM; in data set [3], 772 nM; in [4], 914 nM; in [5], 366 nM. Moreover, in [6], the fold change (FC) was determined as 140.
